Compound activity as filed in PubChem BioAssay.
FLuc stim CS: FLuc activators, initial screening, artefact control for FLuc-dependent activation tests, biochemical, ATPlite luminescence | Luciferin 4-monooxygenase (Photinus pyralis), P08659 | AID 1027, 2008 | activation factor at 10 µM | ATPlite luciferase biochemical, 10 min; 0 = ATP-free wells, 1 = DMSO control | 200,000 tested, under 10 active;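 active = luciferase activation factor, scaled between plate controls, of at least 2 with compound at 10 µM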
Target sequence (P08659 whole entry, looked up): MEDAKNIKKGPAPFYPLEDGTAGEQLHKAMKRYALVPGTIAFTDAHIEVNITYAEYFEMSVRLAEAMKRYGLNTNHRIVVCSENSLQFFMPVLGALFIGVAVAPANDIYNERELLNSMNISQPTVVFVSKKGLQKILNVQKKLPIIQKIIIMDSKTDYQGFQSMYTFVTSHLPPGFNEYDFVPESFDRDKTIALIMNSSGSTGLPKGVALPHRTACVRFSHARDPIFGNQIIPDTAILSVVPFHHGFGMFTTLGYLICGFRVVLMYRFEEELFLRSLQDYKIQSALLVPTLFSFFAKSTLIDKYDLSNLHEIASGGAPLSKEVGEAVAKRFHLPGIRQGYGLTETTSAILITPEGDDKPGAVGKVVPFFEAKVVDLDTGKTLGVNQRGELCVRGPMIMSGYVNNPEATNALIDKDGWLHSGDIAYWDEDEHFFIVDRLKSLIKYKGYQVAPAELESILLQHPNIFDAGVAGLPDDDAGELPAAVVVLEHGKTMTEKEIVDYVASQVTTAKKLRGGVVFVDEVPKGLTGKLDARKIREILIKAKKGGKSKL
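Assay system: Luciferase/luciferin detection reagent, cell-free biochemical luciferase assay / Also added: ATP substrate / Schedule: 10 min at ambient temperature / Measured by: luminescence measurement of luciferase light output / Benchmarks: low control with PBS replacing ATP, high control enzyme plus ATP without compound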
PPC-1+TRAIL kill: compounds killing PPC-1 cancer cells with TRAIL present, primary screen, TRAIL potentiator project, ATPLite luminescence, uHTS. PPC-1 cells + TRAIL, ATPLite viability luminescence. cell killing (% activity), % at 4 µM or 5 µM. 220,000 compounds, 0.41% hits;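 active = cell killing above 50% in the first pass at 4 µM, then a duplicate retest at 5 µM averaging 50% or more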;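 also: plate controls were cells with TRAIL plus DMSO for no effect and medium-only wells lacking cells for full effect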
TRAIL sens C8: viability loss with TRAIL in NB7+C8 cells, primary screen, TRAIL sensitizer project, cell-based, ATPlite luminescence. AID 624354, 2012. inhibition (viability loss, TRAIL sensitization), % at 10 µM. 360,000 compounds, 1% hits;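 active = compounds causing at least 50% loss of cell viability in the single-dose screen, relative to plate controls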
FLuc inhib CS: firefly luciferase enzyme inhibitors, primary screen, artefact control for luciferase-based inhibitor screens, biochemical, luminescence, ATPLite | Luciferin 4-monooxygenase (Photinus pyralis), P08659 | 200,000 compounds, 1.5% hits | inhibition, % at 10 µM | 10 min;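 active = inhibition above about 50% when tested at 10 µM, limit read from the data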
An asterisk follows results filed as active; nt = no result shown. In the library only some 1.6% were active in any assay of this set; here they are far more common.

SMILES	FLuc stim CS	PPC-1+TRAIL kill	TRAIL sens C8	FLuc inhib CS
Cn1c(/C=N/Nc2nc3ccccc3[nH]2)nc2ccccc21	0.2	48	38	83*
OCc1ccccc1-c1cnc2cccnn12	nt	nt	-2	nt
Cc1ccn(-c2ccc(NC(=O)c3cccs3)cc2)n1	nt	nt	55*	nt
COc1ccc(C(=O)Nc2ccc3oc(-c4cccc(F)c4)nc3c2)cc1OC	1.1	16	12	-6
c1ccc(-c2nc3ccccc3o2)nc1	0.7	3	5	31
CCn1cnc2cc(NC(=O)c3ccco3)ccc21	0.3	36	31	66*
CN(Cc1cnc2nc(N)nc(N)c2n1)c1ccc(C(=O)NC(CCC(=O)O)C(=O)O)cc1 (centres undefined)	nt	nt	81*	nt
Fc1cccc(Cc2noc(CN3CCC(c4ccncc4)CC3)n2)c1	1.1	-9	24	-10
COCCN(Cc1ccc(OC)cc1)c1c(C)nc2ccc(C(=O)Nc3ccc(NC(C)=O)cc3)cn12	nt	nt	4	nt
CC(C)(C)c1ccc(Cn2nc(CC(=O)O)c3ccccc3c2=O)cc1	1	34	-6	-4
Cc1noc(C)c1-c1ccc(C(=O)NCc2cccc(Cl)c2)c2occc12	nt	nt	-3	nt
CC(/C=N/NC(=O)c1ccc(Br)cc1)=C\c1ccccc1	0.8	20	16	20
O=[N+]([O-])c1ccc(SNc2ccccc2)c([N+](=O)[O-])c1	nt	nt	-4	nt
C/C(=N\OC(=O)c1ccc(C)cc1)c1sc(C)nc1C	0.2	-16	13	76*
O=C(N/N=C/c1ccc[nH]1)c1c[nH]c2ccccc12	nt	nt	78*	nt
CCOC(=O)c1c(C)[nH]c(/C(C)=N/O)c1C	1	14	39	-1
O=C(NCc1cccnc1)c1ccc(Br)o1	nt	nt	-15	nt
CC[C@]12c3[nH]c4ccc(Cl)cc4c3CCN1C(=O)[C@@H](CC(=O)NCc1cccc(C(F)(F)F)c1)C[C@@H]2C(=O)N1CCN(C(=O)c2ccco2)CC1	nt	nt	61*	nt
CC(=O)c1cc2cccc(OC3(C)CCN(Cc4ccc(-c5ccccn5)cc4)C3)c2o1 (centres undefined)	nt	nt	1	nt
Cc1cccc(NC(=O)/C=C/c2ccc(Cl)cc2)n1	0.2	-29	69*	83*
CCCCN(C(C)=O)c1c(CC)nc2ccc(C(=O)Nc3cccc(OCC(=O)N(C)C)c3)cn12	nt	nt	-3	nt
CCCc1cc(=O)[nH]c(SCC(=O)Nc2cc(S(=O)(=O)N3CCCCC3)ccc2C)n1	nt	nt	50*	nt
Fc1cccc(Cl)c1/C=C/c1cnc2ccccc2n1	nt	nt	3	nt
CCN(CC)c1ccc(N=Nc2ncn[nH]2)cc1	0.2	47	48	82*
CC1=NN(c2ccccc2)C(=O)C1=Cc1ccccc1	nt	nt	0	nt
SMILES	FLuc stim CS	PPC-1+TRAIL kill	TRAIL sens C8	FLuc inhib CS
CN(C)S(=O)(=O)c1cccc(C(=O)OCC(=O)NC2CCCc3ccccc32)c1 (centres undefined)	0.4	-3	-5	57*
N#CC1=C(N)N2C(=C(C#N)C1c1cccc(Br)c1)Nc1ccccc12 (centres undefined)	1.1	28	53*	-6
Cc1ccoc1C(=O)Nc1ccc2ccccc2c1	nt	nt	54*	nt
CCOc1ccc2nc3cc(N=Nc4ccc(N)nc4N)ccc3c(N)c2c1	nt	nt	79*	nt
O=[N+]([O-])c1ccc(N=Nc2c(O)[nH]c3ccc(F)cc23)cc1	nt	nt	54*	nt
Nc1ncnc2c1ncn2[C@@H]1O[C@H](C(=O)N2CCN(c3ccc(Cl)cn3)CC2)[C@@H](O)[C@H]1O	nt	nt	-9	nt
CC(=C/c1ccccc1)/C=N/NC(=O)c1cnccn1	0.3	25	45	74*
Cn1c(/C=C/c2ccccc2)nc2ccccc2c1=O	nt	nt	-8	nt
O=[N+]([O-])c1cccc(/C=N/NC2CCS(=O)(=O)C2)c1 (centres undefined)	nt	0	3	nt
CNc1nc(-c2cccs2)cc(C(F)(F)F)c1C#N	nt	-4	-14	nt
COc1ccc(C(=O)NNC(=S)NC(=O)/C=C/c2cccs2)cc1	0.5	nt	54*	49
Cc1nc2ccc(NS(=O)(=O)c3ccc(Br)cc3)cc2s1	nt	nt	1	nt
O=c1[nH]c2cc3c(cc2cc1CN(CCO)S(=O)(=O)c1ccccc1)OCCO3	nt	8	4	nt
O=C(N=Nc1ccc(NOC(=O)c2ccccc2Br)cc1)c1ccccc1O	0.4	48	nt	61*
O=C(Nc1ccc2c(c1)OCO2)c1csc(COCCO)n1	nt	nt	-5	nt
CN1CCN(C(=O)C2=NOC3(C2)C(=O)Nc2ccccc23)CC1 (centres undefined)	nt	nt	52*	nt
Cc1ccc(C)c(S(=O)(=O)N2CCCOC2CNC(=O)C(=O)NCc2ccccn2)c1 (centres undefined)	nt	nt	-16	nt
CCCCCc1cc(=O)oc2c(C(CCN3CCCCC3)c3cc(OC)c(OC)c(OC)c3)c(OC)cc(OC)c12 (centres undefined)	nt	21	67*	nt
O=C1NC[C@@H](CCCCN2C[C@H](Cc3ccc(O)cc3)N(Cc3ccccc3)C(=O)C2=O)N(Cc2ccccc2)C1=O	nt	nt	-17	nt
COc1cccc(N/C=C/C(=O)c2ccc(C)cc2)c1	nt	nt	64*	nt
CCOc1ccc(-c2nc(-c3cccnc3)no2)cc1	0.3	32	58*	71*
Cc1ccc(Nc2nnc(SCC(=O)NCCN3C(=O)CSC3=O)s2)cc1C	0.2	48	53*	82*
O=C1/C(=C\c2ccc3ccccc3c2)CCCc2ccccc21	0.5	20	19	52*
O=C(Nc1ccc2[nH]ncc2c1)c1ccccc1	nt	nt	37	nt
CCOC(=O)c1cnc2c(-c3ccccc3)c(C)nn2c1N	0.9	8	4	14
SMILES	FLuc stim CS	PPC-1+TRAIL kill	TRAIL sens C8	FLuc inhib CS
CCCC(=O)Nc1cccc(-c2nc3ccccc3c(=O)o2)c1	0.5	29	40	54*
O=C(N/N=C/c1ccccc1)c1ccc2c(c1)OCO2	nt	nt	56*	nt
Cc1ccc(/C=C/C(=O)N2CCc3ccccc3C2)cc1	0.5	32	13	51*
CCc1ccc([C@@H]2CC(=O)[C@@H]3CN(S(=O)(=O)c4ccccc4C)[C@H](c4ccc(Cl)cc4)C[C@@H]3N2S(=O)(=O)c2ccc(C)cc2)cc1	nt	nt	13	nt
Cc1c(C(=O)N2CCN(S(=O)(=O)c3ccccc3)CC2)oc2ccc(Br)cc12	nt	nt	5	nt
CN(C)c1ccc(NC(=O)COC(=O)CCC(=O)c2ccc(F)cc2)cc1	0.5	9	-8	51*
